Assay type in all cases: functional
Test [1] has as its system Rattus norvegicus. The test can be described thus: Ex vivo percent inhibition against serum TXB2 production after 2 hr at dose 10 mg/kg by oral administration in rat.
Test [2] relates to Rattus norvegicus. The experiment in a line: Ex vivo percent inhibition against serum TXB2 production after 24 hr r at dose 1 mg/kg by oral administration in rat. The gist of the method: (§1)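 Male Sprague–Dawley rats, 7–8 weeks old, dosed orally. Controls got vehicle alone (2 mL/kg water with a little gum arabic). At 24 h, 1 mL blood was drawn from the abdominal aorta under pentobarbital anesthesia (50 mg/kg ip) and clotted 90 min at 25 °C. Serum TXB2 was measured by radioimmunoassay. % inhibition = [1 − (B/A)] × 100 versus untreated rats.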

Test [3] concerns Rattus norvegicus. The test can be described thus: Ex vivo percent inhibition against serum TXB2 production after 24 hr r at dose 10 mg/kg by oral administration in rat. In outline: as §1

Compound `O=C(O)CCCC/C=C(\c1ccccc1)c1ccc[n+]([O-])c1` came in with an inhibition in vivo at 10 mg/kg in the test on Rattus norvegicus [1] of 85%.
The same measure, in the same setting: with `NC(=O)CCCC/C=C(\c1ccccc1)c1cccnc1` the figure was 93%.
In the test with Rattus norvegicus [2], `O=C(O)CCCCC/C=C(\c1ccccc1)c1cccnc1` registered an inhibition in vivo at 1 mg/kg of 24%.
For `COC(=O)CCCC/C=C(\c1ccccc1)c1cccnc1`, in the test with Rattus norvegicus [1], the inhibition in vivo at 10 mg/kg came out at 92%.
In the test on Rattus norvegicus [2], `CC(C)(CCC/C=C(\c1ccccc1)c1cccnc1)C(=O)O` yielded an inhibition in vivo at 1 mg/kg of 14%.
The compound `OCCCCC/C=C(\c1ccccc1)c1cccnc1` had an inhibition in vivo at 10 mg/kg in the test on Rattus norvegicus [1] of 92%.
As for `O=C(O)CCCCCC/C=C(\c1ccccc1)c1cccnc1`, the inhibition in vivo at 1 mg/kg with Rattus norvegicus [2] came out at 17%.
The same measure, in the same setting: with `CC(C)CSC(CCC/C=C(\c1ccccc1)c1cccnc1)C(=O)O` (stereo unspecified) the figure was 8%.
Compound `CCOC(=O)CCCC/C=C(\c1ccccc1)c1cccnc1` came in with an inhibition in vivo at 10 mg/kg in the test on Rattus norvegicus [1] of 90%. The compound further gave an inhibition in vivo at 1 mg/kg with Rattus norvegicus [2] of 35%.
`CC(C)(CCC/C=C(/c1cccnc1)c1cccs1)C(=O)O`: the inhibition in vivo at 1 mg/kg with Rattus norvegicus [2] turned out to be 17%.
As for `O=C(O)CCCCCCCC/C=C(\c1ccccc1)c1cccnc1`, at 10 mg/kg the inhibition in vivo with Rattus norvegicus [1] was 92%. Also, in the test with Rattus norvegicus [2], the inhibition in vivo at 1 mg/kg came out at 10%.
Take `CC(C)(O)C(CCC/C=C(\c1ccccc1)c1cccnc1)C(=O)O` (stereo unspecified): in the test with Rattus norvegicus [2], at 1 mg/kg the inhibition in vivo was 37%.
`O=C(O)CCCC/C=C(\c1ccccc1)c1cccnc1` [(E)-ISBOGREL] came in with an inhibition in vivo at 1 mg/kg in the test with Rattus norvegicus [2] of 53%. The inhibition in vivo at 10 mg/kg in the test on Rattus norvegicus [3] was determined as 90%.

(Values after ChEMBL document CHEMBL1122952, “Thromboxane synthetase inhibitors (TXSI). Design, synthesis, and evaluation of a novel series of omega-pyridylalkenoic acids” (J Med Chem, 1985).)
